Measurements pooled from the literature.
Observed: cell growth or viability

Cc1nc(NC(=O)N2CCC[C@H]2C(N)=O)sc1-c1ccnc(C(C)(C)C(F)(F)F)c1
EC50 (HGC-27; ATP luminescence; 5 days): 20.1 µM

Cc1n[nH]c2ccc3nc(-c4ccc(C(=O)NCCN(C)C)cc4F)c4c(c3c12)CCCCC4
GI50 (Kasumi 1; 72 h): 0.397 µM

COc1cccc2c1C(=O)c1c(O)c3c(c(O)c1C2=O)C[C@@](O)(C(=O)CO)C[C@@H]3O[C@H]1C[C@H](N)[C@H](O)[C@H](C)O1
IC50 (SW480; MTT; 72 h): 0.09 µM

Cc1n[nH]c2ccc3nc(-c4ccc(C(=O)NCCN(C)C)cc4)c4c(c3c12)CCCC4
GI50 (Kasumi 1; 72 h): 0.148 µM

C[C@H](Nc1ccc2c(c1)OCCn1cc(N3C(=O)OC[C@H]3C(F)F)nc1-2)C(N)=O
EC50 (HGC-27; ATP luminescence; 5 days): 0.12 µM

C=C1CC[C@@H]2[C@](C)(CO)[C@H](O)CC[C@@]2(C)[C@@H]1C/C=C1/C(=O)OC[C@H]1O
IC50 (SW480; MTT; 72 h): 4.17 µM

CCN(CC)c1ccc(C=NNC(=O)CSc2nc3ccccc3c(=O)n2Cc2ccc(S(N)(=O)=O)cc2)c(O)c1
GI50 (NCI/ADR-RES; SRB): > 100 µM

Cc1nc(Nc2ncc(C(=O)Nc3c(C)cccc3Cl)s2)cc(N2CC[C@H](O)C2)n1
inhibition (Toledo; ATP luminescence; 10 µM, 72 h): 50%

NNc1nc2c(Cl)cc(Cl)cc2c(=O)n1-c1ccc(F)cc1
IC50 (SW480; MTT; 48 h): 52.1 µM
